Source: BindingDB's records for doi:10.1124/dmd.106.013888 (Act, 2007)

Biological target: T1, Lanosterol 14-alpha demethylase (Homo sapiens, UniProt Q16850)
T1 sequence (Q16850 whole entry): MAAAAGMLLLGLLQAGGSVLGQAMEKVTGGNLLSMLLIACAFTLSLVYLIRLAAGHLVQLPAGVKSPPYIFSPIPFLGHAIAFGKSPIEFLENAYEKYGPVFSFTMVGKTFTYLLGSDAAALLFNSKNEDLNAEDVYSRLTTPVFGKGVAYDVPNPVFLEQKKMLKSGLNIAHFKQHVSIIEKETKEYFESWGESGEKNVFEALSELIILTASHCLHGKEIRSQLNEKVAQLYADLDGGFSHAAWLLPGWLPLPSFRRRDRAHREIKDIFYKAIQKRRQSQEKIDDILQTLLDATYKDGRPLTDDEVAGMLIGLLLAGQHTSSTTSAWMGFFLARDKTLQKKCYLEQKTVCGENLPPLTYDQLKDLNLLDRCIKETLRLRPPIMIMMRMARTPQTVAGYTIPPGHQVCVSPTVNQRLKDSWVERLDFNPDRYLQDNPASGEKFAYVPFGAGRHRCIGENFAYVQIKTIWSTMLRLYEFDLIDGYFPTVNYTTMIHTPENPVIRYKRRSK
Assay: Inhibition of human CYP51 expressed in Topp 3 cells by lanosterol demethylase assay
How it was run: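 0.5 ml phosphate buffer pH 7.4 with KCN, NADPH regenerating system, 60 min at 37 °C. Triene product extracted and quantified by chromatography (ergosterol internal standard). IC50 read from plot of % activity remaining vs concentration.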

IC50: > 200 µM
Structure (SMILES): O=c1c(CC[S+]([O-])c2ccccc2)c(O)n(-c2ccccc2)n1-c1ccccc1 (stereo unspecified) [1,2-Diphenyl-3,5-dioxo-4-(2-phenylsulfinylethyl)pyrazolidine]
